In general, inhibition refers to the relative decrease from the control value, in per cent.

Structures are written as SMILES.

Assay [1] concerns the target Serine/threonine-protein kinase PAK 2 (Homo sapiens) (UniProt Q13177). Kind of assay: Inhibition of human recombinant PAK2 at 40 nM in presence of ATP by radiometric assay relative to control.
For assay [2], the target named is Tyrosine-protein kinase HCK (Homo sapiens) (UniProt P08631). Kind of assay: Inhibition of human recombinant HCK at 40 nM related to control ULK1.
Tyrosine-protein kinase HCK (Homo sapiens), sequence (P08631 2-526 limits assumed): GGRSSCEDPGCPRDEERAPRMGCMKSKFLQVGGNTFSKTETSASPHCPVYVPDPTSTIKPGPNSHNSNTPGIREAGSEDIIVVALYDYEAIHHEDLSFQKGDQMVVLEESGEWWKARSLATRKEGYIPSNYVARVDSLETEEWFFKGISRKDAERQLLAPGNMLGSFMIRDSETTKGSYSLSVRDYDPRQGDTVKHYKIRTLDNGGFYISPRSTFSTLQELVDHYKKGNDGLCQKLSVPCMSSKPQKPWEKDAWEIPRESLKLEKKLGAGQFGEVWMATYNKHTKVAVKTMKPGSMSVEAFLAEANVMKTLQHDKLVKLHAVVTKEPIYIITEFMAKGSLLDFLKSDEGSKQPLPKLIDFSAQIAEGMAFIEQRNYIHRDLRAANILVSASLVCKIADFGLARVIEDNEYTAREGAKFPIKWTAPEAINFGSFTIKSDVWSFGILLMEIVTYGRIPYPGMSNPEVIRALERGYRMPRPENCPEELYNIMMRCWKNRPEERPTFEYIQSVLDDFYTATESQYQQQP
Assay [3] has as its target Cyclin-dependent kinase 7 (Homo sapiens) (UniProt P50613). Kind of assay: Inhibition of human recombinant CDK7 at 40 nM related to control ULK1.
Assay [4] deals with T1, Myotonin-protein kinase (Homo sapiens) (UniProt Q09013).
T1 sequence (whole entry): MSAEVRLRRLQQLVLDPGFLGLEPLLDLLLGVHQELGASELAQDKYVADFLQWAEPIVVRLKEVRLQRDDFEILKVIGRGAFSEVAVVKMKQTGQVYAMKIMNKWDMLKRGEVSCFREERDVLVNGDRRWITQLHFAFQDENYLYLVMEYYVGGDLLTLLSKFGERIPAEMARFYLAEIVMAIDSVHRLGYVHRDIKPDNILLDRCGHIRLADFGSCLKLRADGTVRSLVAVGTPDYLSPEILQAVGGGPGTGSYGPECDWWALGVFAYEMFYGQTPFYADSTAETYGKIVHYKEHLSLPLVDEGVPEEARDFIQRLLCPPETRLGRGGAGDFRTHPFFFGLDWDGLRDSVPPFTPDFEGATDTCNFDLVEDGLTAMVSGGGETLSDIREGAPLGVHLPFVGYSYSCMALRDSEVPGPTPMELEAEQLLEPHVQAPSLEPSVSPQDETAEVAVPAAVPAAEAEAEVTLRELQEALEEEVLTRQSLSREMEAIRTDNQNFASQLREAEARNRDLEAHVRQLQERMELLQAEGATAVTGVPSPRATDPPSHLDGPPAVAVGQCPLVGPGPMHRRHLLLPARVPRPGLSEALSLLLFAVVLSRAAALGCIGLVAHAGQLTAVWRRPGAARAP
Kind of assay: Inhibition of human recombinant DMPK1 at 40 nM in presence of ATP by radiometric assay relative to control.

Assay [5] has as its target Casein kinase II subunit alpha (Homo sapiens) (UniProt P68400). Kind of assay: Inhibition of human recombinant CK2a1 at 40 nM in presence of ATP by radiometric assay relative to control.
Assay [6] addresses T2, Bone morphogenetic protein receptor type-2 (Homo sapiens) (UniProt Q13873).
T2 sequence (whole entry): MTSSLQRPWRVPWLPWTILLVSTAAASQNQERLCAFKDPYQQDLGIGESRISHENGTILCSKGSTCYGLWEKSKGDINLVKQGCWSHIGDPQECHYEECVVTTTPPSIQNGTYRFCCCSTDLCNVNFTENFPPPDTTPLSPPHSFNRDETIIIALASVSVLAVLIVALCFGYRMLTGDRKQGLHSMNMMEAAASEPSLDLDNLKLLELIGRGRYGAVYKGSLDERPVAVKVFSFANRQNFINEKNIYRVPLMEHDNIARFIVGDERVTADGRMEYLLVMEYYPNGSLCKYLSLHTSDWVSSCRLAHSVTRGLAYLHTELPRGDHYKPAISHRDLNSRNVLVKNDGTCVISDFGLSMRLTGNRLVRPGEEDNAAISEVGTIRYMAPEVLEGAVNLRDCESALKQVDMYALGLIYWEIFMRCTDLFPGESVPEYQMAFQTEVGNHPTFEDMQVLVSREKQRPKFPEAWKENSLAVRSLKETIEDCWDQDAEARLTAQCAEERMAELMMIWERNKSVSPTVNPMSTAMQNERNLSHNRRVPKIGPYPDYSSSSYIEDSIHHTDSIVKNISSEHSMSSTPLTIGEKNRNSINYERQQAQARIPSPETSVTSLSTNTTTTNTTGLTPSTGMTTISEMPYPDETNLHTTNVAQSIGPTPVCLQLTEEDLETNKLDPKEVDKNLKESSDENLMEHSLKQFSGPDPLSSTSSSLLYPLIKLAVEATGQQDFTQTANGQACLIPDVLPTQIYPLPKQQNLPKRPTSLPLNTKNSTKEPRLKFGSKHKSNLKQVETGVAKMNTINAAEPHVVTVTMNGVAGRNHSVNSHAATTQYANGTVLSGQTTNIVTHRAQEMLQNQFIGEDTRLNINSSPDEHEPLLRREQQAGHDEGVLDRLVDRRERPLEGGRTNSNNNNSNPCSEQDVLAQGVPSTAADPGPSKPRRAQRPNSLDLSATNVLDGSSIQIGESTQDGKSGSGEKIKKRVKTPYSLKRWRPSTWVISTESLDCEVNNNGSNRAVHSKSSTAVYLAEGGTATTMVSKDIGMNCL
Kind of assay: Inhibition of human recombinant BMPR2 at 500 nM in presence of ATP by radiometric assay relative to control. Summed up: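 Part of a radiometric in vitro activity panel of 327 recombinant human kinases. Each kinase was tested in duplicate at one inhibitor concentration. Activity remaining was expressed as a percentage of the vehicle control, and percent inhibition was taken as 100 minus that value.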

Assay [7] addresses MAP/microtubule affinity-regulating kinase 3 (Homo sapiens) (UniProt P27448). Kind of assay: Inhibition of human recombinant MARK3 at 500 nM in presence of ATP by radiometric assay relative to control.
The target of assay [8] is Mitogen-activated protein kinase kinase kinase kinase 4 (Homo sapiens) (UniProt O95819). Nature of the assay: Inhibition of human recombinant HGK at 15 nM related to control ULK1.
Mitogen-activated protein kinase kinase kinase kinase 4 (Homo sapiens), sequence (O95819 2-1239 limits assumed): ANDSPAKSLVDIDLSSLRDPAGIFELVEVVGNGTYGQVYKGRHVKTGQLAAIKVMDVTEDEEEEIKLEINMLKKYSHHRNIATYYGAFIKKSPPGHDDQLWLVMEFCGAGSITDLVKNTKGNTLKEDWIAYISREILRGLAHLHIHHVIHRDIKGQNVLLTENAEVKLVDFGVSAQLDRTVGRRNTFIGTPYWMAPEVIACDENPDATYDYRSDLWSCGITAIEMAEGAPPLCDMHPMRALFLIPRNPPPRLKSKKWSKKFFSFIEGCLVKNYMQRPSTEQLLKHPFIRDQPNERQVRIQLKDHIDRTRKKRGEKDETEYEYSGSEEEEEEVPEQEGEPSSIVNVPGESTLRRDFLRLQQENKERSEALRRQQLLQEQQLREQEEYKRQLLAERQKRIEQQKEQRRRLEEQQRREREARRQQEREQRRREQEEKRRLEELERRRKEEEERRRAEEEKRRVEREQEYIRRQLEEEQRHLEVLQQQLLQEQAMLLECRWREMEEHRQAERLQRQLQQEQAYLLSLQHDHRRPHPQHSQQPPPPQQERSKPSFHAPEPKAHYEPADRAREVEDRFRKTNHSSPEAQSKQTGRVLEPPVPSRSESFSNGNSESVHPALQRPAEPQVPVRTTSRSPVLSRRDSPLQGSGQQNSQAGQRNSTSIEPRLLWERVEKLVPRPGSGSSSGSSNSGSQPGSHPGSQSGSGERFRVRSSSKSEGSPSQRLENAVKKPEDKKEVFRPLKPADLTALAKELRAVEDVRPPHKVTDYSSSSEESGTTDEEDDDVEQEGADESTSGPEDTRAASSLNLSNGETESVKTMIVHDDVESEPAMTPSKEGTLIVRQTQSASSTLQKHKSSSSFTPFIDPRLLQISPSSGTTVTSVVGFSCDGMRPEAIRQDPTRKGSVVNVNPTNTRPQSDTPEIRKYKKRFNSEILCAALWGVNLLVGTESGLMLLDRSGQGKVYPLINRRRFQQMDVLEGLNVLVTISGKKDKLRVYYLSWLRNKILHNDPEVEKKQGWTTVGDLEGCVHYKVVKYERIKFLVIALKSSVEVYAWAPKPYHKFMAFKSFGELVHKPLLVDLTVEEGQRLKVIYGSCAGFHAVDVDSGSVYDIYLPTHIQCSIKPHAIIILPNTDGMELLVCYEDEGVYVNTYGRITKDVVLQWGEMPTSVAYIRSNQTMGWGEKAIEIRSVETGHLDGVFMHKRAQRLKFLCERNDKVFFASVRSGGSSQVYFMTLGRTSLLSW
Assay [9] deals with Serine/threonine-protein kinase PAK 3 (Homo sapiens) (UniProt O75914). Kind of assay: Inhibition of human recombinant PAK3 at 15 nM in presence of ATP by radiometric assay relative to control.
Serine/threonine-protein kinase PAK 3 (Homo sapiens), sequence (O75914 whole entry, looked up): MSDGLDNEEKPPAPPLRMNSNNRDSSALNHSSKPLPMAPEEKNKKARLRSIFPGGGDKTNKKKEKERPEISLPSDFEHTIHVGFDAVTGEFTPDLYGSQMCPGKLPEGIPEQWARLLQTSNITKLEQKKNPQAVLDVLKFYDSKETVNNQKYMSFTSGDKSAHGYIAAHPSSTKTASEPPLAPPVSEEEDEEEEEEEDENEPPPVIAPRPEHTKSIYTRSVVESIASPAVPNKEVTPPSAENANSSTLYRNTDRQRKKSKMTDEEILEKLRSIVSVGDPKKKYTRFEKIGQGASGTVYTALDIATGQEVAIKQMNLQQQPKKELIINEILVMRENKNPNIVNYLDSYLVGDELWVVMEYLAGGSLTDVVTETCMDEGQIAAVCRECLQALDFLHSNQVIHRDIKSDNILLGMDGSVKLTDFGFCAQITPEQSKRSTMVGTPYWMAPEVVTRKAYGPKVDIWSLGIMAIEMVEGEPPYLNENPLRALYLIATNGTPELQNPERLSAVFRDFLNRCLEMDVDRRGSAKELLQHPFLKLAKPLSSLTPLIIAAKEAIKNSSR
Assay [10] concerns the target T3, Activin receptor type-1 (Homo sapiens) (UniProt Q04771).
T3 sequence (whole entry): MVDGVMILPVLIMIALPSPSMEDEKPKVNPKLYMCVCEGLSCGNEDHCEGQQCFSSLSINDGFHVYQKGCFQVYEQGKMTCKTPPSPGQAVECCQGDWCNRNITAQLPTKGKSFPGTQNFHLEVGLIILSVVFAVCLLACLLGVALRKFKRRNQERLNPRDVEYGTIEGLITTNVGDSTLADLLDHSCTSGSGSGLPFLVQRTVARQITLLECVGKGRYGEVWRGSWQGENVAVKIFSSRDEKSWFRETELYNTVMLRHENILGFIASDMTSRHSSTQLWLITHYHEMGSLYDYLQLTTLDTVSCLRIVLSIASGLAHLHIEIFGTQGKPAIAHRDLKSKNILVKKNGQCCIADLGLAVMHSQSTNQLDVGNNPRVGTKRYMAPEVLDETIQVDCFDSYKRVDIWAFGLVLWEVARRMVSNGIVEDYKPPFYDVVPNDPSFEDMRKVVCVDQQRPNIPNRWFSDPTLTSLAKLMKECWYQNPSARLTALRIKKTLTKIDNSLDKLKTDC
Nature of the assay: Inhibition of human recombinant ALK2 at 15 nM related to control ULK1. Summed up:
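Panel of 327 recombinant human kinases, each assayed in vitro by radiometric activity assay in duplicate at a single inhibitor concentration per compound, chosen with reference to its ULK1 inhibition. Activity remaining was expressed as percent of vehicle control, and percent inhibition was calculated as 100 minus percent activity remaining.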

Serine/threonine-protein kinase PAK 2 (Homo sapiens), sequence (Q13177 whole entry): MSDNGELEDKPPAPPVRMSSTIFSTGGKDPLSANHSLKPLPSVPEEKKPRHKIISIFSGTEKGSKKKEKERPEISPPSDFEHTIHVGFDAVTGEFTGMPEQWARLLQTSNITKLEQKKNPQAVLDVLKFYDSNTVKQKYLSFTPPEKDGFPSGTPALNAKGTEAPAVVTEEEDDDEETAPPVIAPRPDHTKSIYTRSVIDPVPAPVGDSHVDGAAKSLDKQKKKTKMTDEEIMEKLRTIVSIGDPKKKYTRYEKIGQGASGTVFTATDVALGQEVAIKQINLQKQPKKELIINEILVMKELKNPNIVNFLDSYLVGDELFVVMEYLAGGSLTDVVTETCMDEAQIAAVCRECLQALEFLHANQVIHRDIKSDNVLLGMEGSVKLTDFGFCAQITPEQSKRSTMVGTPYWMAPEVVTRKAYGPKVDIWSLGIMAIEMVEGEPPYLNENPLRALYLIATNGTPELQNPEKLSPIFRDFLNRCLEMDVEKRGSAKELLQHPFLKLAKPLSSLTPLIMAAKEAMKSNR
MAP/microtubule affinity-regulating kinase 3 (Homo sapiens), sequence (P27448 whole entry, looked up): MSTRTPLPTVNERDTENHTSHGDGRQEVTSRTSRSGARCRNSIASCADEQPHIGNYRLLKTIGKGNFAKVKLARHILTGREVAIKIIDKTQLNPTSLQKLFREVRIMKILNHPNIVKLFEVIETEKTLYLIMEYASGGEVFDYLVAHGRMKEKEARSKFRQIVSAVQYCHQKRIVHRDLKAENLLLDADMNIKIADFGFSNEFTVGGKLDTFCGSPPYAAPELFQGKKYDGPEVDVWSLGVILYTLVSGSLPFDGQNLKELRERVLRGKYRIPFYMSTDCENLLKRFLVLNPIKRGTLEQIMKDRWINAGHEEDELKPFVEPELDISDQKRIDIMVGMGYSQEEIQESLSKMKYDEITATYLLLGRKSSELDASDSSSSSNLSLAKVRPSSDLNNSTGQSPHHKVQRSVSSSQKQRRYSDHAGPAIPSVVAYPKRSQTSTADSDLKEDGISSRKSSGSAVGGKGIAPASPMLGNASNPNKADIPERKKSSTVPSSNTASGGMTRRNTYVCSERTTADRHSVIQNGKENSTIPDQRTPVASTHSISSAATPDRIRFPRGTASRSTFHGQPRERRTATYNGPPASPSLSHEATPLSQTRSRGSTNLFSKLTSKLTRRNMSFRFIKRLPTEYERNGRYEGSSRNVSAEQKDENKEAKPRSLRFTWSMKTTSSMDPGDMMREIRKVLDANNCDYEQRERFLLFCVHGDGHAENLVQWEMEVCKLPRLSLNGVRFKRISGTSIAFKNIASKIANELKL
Casein kinase II subunit alpha (Homo sapiens), sequence (P68400 whole entry, looked up): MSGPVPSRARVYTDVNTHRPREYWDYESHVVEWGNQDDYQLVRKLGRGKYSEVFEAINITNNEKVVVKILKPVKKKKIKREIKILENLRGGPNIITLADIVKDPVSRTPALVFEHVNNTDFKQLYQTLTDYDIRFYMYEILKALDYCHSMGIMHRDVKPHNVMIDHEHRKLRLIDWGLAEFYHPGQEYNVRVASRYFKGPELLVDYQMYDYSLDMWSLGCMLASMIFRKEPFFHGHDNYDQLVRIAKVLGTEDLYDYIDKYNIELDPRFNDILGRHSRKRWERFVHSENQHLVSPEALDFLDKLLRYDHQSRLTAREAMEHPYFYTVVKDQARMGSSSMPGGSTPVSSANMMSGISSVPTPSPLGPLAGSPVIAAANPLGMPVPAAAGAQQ
Cyclin-dependent kinase 7 (Homo sapiens), sequence (P50613 whole entry): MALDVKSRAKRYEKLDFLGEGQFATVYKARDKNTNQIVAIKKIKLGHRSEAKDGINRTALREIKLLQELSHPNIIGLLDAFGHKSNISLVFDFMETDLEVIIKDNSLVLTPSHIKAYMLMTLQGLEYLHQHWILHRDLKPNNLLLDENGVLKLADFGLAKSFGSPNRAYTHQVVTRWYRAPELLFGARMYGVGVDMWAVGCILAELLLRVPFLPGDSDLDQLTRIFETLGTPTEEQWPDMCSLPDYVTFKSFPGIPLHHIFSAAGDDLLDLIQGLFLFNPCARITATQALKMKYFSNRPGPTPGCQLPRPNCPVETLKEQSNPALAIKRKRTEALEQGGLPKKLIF

For the molecule `O=C(N[C@@H](C1CC1)C(F)(F)F)c1cc(-c2cnn3cc(-c4ccc(F)cc4)cnc23)cs1`, the inhibition in assay [1] amounted to 0%; in [4] it was 5%; in assay [5], 7%. Besides, the fold change (FC) in assay [2] was found to be 0; in assay [3] it was 0.32.
`CNC(=O)c1ccccc1Oc1nc(Nc2cc(OC)c(OC)c(OC)c2)ncc1Br`: the inhibition in [6] came to 0%; in assay [7], 45%.
As for `CC(C)[C@H](NC(=O)c1cc(-c2cnn3cc(-c4ccc(OCCN5CCCCC5)cc4)cnc23)cs1)C(F)(F)F`, the fold change (FC) in assay [8] was determined as 0; in assay [10], 0.3. The inhibition in assay [9] came to 4%.

For the origin of these results see ChEMBL document CHEMBL5653631, “A Potent and Selective ULK1 Inhibitor Suppresses Autophagy and Sensitizes Cancer Cells to Nutrient Stress” (iScience, 2018).
